What is called EC50 is the midpoint of the concentration-response curve.

The text below walks through data of ChEMBL document CHEMBL3352137, “Modification on ursodeoxycholic acid (UDCA) scaffold. discovery of bile acid derivatives as selective agonists of cell-surface G-protein coupled bile acid receptor 1 (GP-BAR1)” (J Med Chem, 2014).

The test system of data set [1] is Mus musculus. The data set is described as follows: Induction of FXR-mediated BSEP mRNA expression in CD1 mouse liver at 64 mg/kg, po measured 3 to 24 hrs post dose by real-time PCR method. It is filed as functional, organism-based. Details: dose 64 mg/kg. The method in brief:
(§1)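 Male CD1 mice (n = 3, 4) received a single oral dose of 64 mg/kg. Liver and ileum were collected at 6 or 24 h (3, 6 and 24 h also stated). Target mRNA was measured by SYBR real-time PCR (0.2 μM primers, 10 ng template, 40 cycles of 95 °C 20 s / 60 °C 30 s), with all reactions in triplicate. Comparison was versus control mice.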
(Quantitative PCR measures a nucleic acid by following its amplification.)

The test system of data set [2] is Mus musculus. The data set is described as follows: Increase in plasma bile acid level in CD1 mouse model of ANIT-induced cholestasis at 16 mg/kg, po.
In data set [3] the test system is Mus musculus. Kind of data set: Induction of FXR-mediated OST mRNA expression in CD1 mouse liver at 64 mg/kg, po measured 3 to 24 hrs post dose by real-time PCR method. It is filed as functional, organism-based. Also noted: dose 64 mg/kg. The essentials:
as §1

The target of data set [4] is T1, G-protein coupled bile acid receptor 1 (Homo sapiens) (UniProt Q8TDU6).
T1 sequence (whole entry): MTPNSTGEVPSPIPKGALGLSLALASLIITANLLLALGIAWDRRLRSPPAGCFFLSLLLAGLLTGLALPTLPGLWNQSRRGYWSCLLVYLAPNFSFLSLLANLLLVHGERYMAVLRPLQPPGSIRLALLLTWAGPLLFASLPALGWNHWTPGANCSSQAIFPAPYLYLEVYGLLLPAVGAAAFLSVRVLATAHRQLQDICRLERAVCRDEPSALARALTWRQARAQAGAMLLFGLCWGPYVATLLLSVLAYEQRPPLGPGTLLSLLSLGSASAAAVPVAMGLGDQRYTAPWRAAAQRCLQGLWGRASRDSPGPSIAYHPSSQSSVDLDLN
Kind of data set: (§2) Agonist activity at human GPBAR1 expressed in HEK293T cells assessed as stimulation of cAMP response element-mediated receptor transactivation by luciferase reporter gene assay. It is filed as functional, cell-based. As to conditions: HEK-293T. The essentials:
(§3)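 HEK-293T cells were cotransfected with a CRE-driven luc2P reporter (pGL4.29), pCMVSPORT6-human GP-BAR1 and a Renilla vector. 24 h after transfection they were stimulated for 18 h (10 μM single point; 0.1, 1 and 10 μM for EC50). Lysates were read for luciferase as a measure of intracellular cAMP rise, with TLCA 10 μM as reference. Data are mean ± standard error of at least three determinations in duplicate.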
A general note: In a reporter assay the amount or activity of a reporter protein is the signal.

The target of data set [5] is T2, G-protein coupled bile acid receptor 1 (Homo sapiens, UniProt Q8TDU6).
T2 sequence (Q8TDU6 whole entry): T1 sequence (whole entry)
The description is as §2. In kind it is functional, cell-based, HEK-293T. The method in brief:
as §3

Data set [6] deals with Mus musculus. Kind of data set: Induction of GPBAR1-mediated pro-glucagon-1 mRNA expression in CD1 mouse intestine at 64 mg/kg, po measured 6 hrs post dose by real-time PCR method. In kind it is functional. The method in brief:
as §1

Data set [7] has as its system Mus musculus. The data set is described as follows: Increase in plasma tauro-muricholic acid level in CD1 mouse model of ANIT-induced cholestasis at 16 mg/kg, po.
Data set [8] concerns Mus musculus. The data set is described as follows: Increase in plasma tauro-cholic acid level in CD1 mouse model of ANIT-induced cholestasis at 16 mg/kg, po.
Data set [9] deals with Mus musculus. Kind of data set: Induction of FXR-mediated OST mRNA expression in CD1 mouse liver at 64 mg/kg, po measured 24 hrs post dose by real-time PCR method. It is filed as functional, organism-based. Details: dose 64 mg/kg. The essentials:
as §1

Data set [10] deals with Mus musculus. The data set is described as follows: Induction of FXR-mediated BSEP mRNA expression in CD1 mouse liver at 64 mg/kg, po measured 24 hrs post dose by real-time PCR method. In kind it is functional, organism-based. Details: dose 64 mg/kg. The method in brief: as §1
In data set [11] the test system is Mus musculus. The data set is described as follows: Effect on plasma bile acid level in CD1 mouse model of ANIT-induced cholestasis at 64 mg/kg, po. In kind it is functional, organism-based. Details: dose 64 mg/kg.
Data set [12] has as its system Mus musculus. Kind of data set: Effect on body weight loss in CD1 mouse model of ANIT-induced cholestasis at 64 mg/kg, po. It is filed as functional, organism-based. Details: dose 64 mg/kg.
The next data set concerns HEK-293T. The data set is described as follows: Toxicity against HEK293T cells at 50 uM. In kind it is cell-based. As to conditions: human.
Data set [13] deals with T3, Bile acid receptor (Homo sapiens) (UniProt Q96RI1).
T3 sequence (whole entry): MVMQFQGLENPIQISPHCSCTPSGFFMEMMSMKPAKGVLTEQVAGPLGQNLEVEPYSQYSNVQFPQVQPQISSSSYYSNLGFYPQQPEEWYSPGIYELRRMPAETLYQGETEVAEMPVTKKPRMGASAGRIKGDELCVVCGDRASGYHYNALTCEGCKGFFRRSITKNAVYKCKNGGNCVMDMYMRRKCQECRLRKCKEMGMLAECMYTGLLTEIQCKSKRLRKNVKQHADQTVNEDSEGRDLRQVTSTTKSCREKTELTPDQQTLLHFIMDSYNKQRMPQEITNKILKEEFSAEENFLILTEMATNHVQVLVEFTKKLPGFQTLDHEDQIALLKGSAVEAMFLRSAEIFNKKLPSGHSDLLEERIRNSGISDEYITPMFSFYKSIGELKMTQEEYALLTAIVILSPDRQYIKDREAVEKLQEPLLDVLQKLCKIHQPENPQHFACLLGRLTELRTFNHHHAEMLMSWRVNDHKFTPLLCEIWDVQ
Kind of data set: Agonist activity at FXR (unknown origin) expressed in human HepG2 cells assessed as stimulation of FXR response element IR1-mediated receptor transactivation at 50 uM in presence of CDCA by luciferase reporter gene assay. It is filed as cell-based. The essentials:
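HepG2 cells were cotransfected with pSG5-FXR, pSG5-RXR, the IR1-containing p(hsp27)-TK-LUC reporter and a Renilla vector (pGL4.70). 24 h after transfection they were stimulated for 18 h with 10 μM CDCA plus 50 μM compound. Lysates were read for luciferase. Data are the RLU/RRU ratio, mean ± standard error, compared with CDCA and untreated cells.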

The source made the active and inactive calls. The calls are words filed in the database; no cut-off is given here.

In the case of `C[C@H](CCCCC(=O)O)[C@H]1CC[C@H]2[C@@H]3[C@@H](O)C[C@@H]4C[C@H](O)CC[C@]4(C)[C@H]3CC[C@]12C`, the result with Mus musculus [1] and in the data set on Mus musculus [3] was inactive. Moreover, the result with Mus musculus [2], in the data set on Mus musculus [7] and with Mus musculus [8] was Active. Further, the Activity entry in [4] was “Dose-dependent effect”. The EC50 in data set [5] amounted to 17.2 µM. Further, the “fold change (FC)” value with Mus musculus [6] was found to be 2.

Consider `C[C@H](CCO)[C@H]1CC[C@H]2[C@@H]3[C@@H](O)C[C@@H]4C[C@H](O)CC[C@]4(C)[C@H]3CC[C@]12C`, for which the Activity result in data set [4] was “Dose-dependent effect”. In addition, the EC50 in [5] was 24.4 µM.

Regarding `C[C@H](CCC(=O)O)[C@H]1CC[C@H]2[C@@H]3[C@@H](O)C[C@@H]4C[C@H](O)CC[C@]4(C)[C@H]3CC[C@]12C`, the result with Mus musculus [9] and with Mus musculus [10] was Active. Besides, the outcome in the data set on Mus musculus [11] and with Mus musculus [12] was inactive.

On to `C[C@H](CCCCC(=O)O)[C@H]1CC[C@H]2[C@@H]3[C@H](O)C[C@@H]4C[C@H](O)CC[C@]4(C)[C@H]3CC[C@]12C`, for which the Activity result in the data set with HEK-293T was “Toxic”. The outcome in data set [13] was Active.
